“And” between values parts separate entries of the source, which are not always exact repeats. Identical values can stand only once.
Tests used:
Assay type in all cases: toxicity, cell-based
[1] = system: HEK-293T; assay: Multiplex assay against HEK293T; conditions: human, number of replicates 2
Procedure, shortened: (§1)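 Live cells were stained at seeding with Hoechst33342, BioTracker Green Microtubule Cytoskeleton Dye, MitoTracker Red and Annexin V Alexa Fluor 680. Following compound addition, they were imaged on a CQ1 microscope at 37°C and 5% CO2 and gated by CellPathfinder machine learning into Hoechst high-intensity objects or normal cells, with normal cells split into healthy, pyknosed or fragmented nuclei and pyknosed cells into mitotic or apoptotic. Tubulin, mitochondrial-mass and membrane-permeability phenotypes are per cents of healthy-nucleus cells.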

[2] = system: U2OS; assay: Multiplex assay against U2OS; conditions: human, number of replicates 2; procedure, shortened: as §1
[3] = system: Fibroblast; assay: Multiplex assay against human fibroblast; conditions: number of replicates 2; procedure, shortened: as §1
[4] = 12 h, 1 µM, compound concentration 1 uM
[5] = 12 h, 10 µM, compound concentration 10 uM
[6] = 24 h, 1 µM, compound concentration 1 uM
[7] = 24 h, 10 µM, compound concentration 10 uM
[8] = 48 h, 1 µM, compound concentration 1 uM
[9] = 48 h, 10 µM, compound concentration 10 uM

What does the source list for `CS(=O)(=O)c1ccc(C(=O)Nc2cc(F)cc(COc3cc(F)c(Br)cc3CN3CC[C@H](O)C3)c2)c(Cl)c1.O=CO`?
Population Apoptotic (%) [1, 4]: 74% and 64%; Population Healthy Nuclei (%) [1, 4]: 75% and 74%; Population Normal (%) [1, 4]: 90%; Population Pyknosed Nuclei (%) [1, 4]: 18% and 22%; Total Cell Count [1, 4]: 602 and 632; Population Apoptotic (%) [1, 5]: 73% and 77%; Population Healthy Nuclei (%) [1, 5]: 78%; Population Normal (%) [1, 5]: 93% and 88%; Total Cell Count [1, 5]: 459 and 415; Population Apoptotic (%) [1, 6]: 64% and 68%; Population Healthy Nuclei (%) [1, 6]: 79% and 75%; Population Normal (%) [1, 6]: 92% and 89%; Total Cell Count [1, 6]: 818 and 876; Population Apoptotic (%) [1, 7]: 72% and 81%; Population Healthy Nuclei (%) [1, 7]: 76%; Population Normal (%) [1, 7]: 92% and 86%; Total Cell Count [1, 7]: 492 and 449; Population Apoptotic (%) [1, 8]: 52% and 51%; Population Healthy Nuclei (%) [1, 8]: 76% and 82%; Population Normal (%) [1, 8]: 92% and 91%; Population Pyknosed Nuclei (%) [1, 8]: 3% and 4%; Total Cell Count [1, 8]: 1931 and 1977; Population Apoptotic (%) [1, 9]: 75% and 74%; Population Healthy Nuclei (%) [1, 9]: 68%; Population Normal (%) [1, 9]: 83%; Population Pyknosed Nuclei (%) [1, 9]: 18%; Total Cell Count [1, 9]: 551 and 447; Population Apoptotic (%) [2, 4]: 33% and 58%; Population Fragmented Nuclei (%) [2, 4]: 2%; Population Normal (%) [2, 4]: 100%; Population Apoptotic (%) [2, 5]: 60% and 54%; Population Normal (%) [2, 5]: 100%; Population Apoptotic (%) [2, 6]: 82% and 66%; Population Fragmented Nuclei (%) [2, 6]: 2% and 3%; Population Normal (%) [2, 6]: 100% and 96%; Population Apoptotic (%) [2, 7]: 61% and 71%; Population Normal (%) [2, 7]: 100% and 99%; Population Apoptotic (%) [2, 8]: 63% and 88%; Population Fragmented Nuclei (%) [2, 8]: 2% and 1%; Population Normal (%) [2, 8]: 100%; Population Apoptotic (%) [2, 9]: 94% and 89%; Population Normal (%) [2, 9]: 98%; Population Apoptotic (%) [3, 4]: 46% and 47%; Population Fragmented Nuclei (%) [3, 4]: 17%; Population Healthy Nuclei (%) [3, 4]: 64% and 60%; Population Hoechst High Intensity Objects (%) [3, 4]: 0%; Population Normal (%) [3, 4]: 99%; Population Pyknosed Nuclei (%) [3, 4]: 18% and 26%; Total Cell Count [3, 4]: 269 and 200; Population Apoptotic (%) [3, 5]: 67% and 54%; Population Fragmented Nuclei (%) [3, 5]: 20% and 17%; Population Hoechst High Intensity Objects (%) [3, 5]: 0%; Population Normal (%) [3, 5]: 100%; Population Pyknosed Nuclei (%) [3, 5]: 49% and 35%; Total Cell Count [3, 5]: 234; Population Apoptotic (%) [3, 6]: 56% and 57%; Population Fragmented Nuclei (%) [3, 6]: 20% and 17%; Population Healthy Nuclei (%) [3, 6]: 65% and 63%; Population Hoechst High Intensity Objects (%) [3, 6]: 0%; Population Normal (%) [3, 6]: 100%; Population Pyknosed Nuclei (%) [3, 6]: 19%; Total Cell Count [3, 6]: 284 and 204; Population Apoptotic (%) [3, 7]: 88% and 75%; Population Fragmented Nuclei (%) [3, 7]: 11%; Population Healthy Nuclei (%) [3, 7]: 42% and 51%; Population Hoechst High Intensity Objects (%) [3, 7]: 0%; Population Normal (%) [3, 7]: 99% and 100%; Population Pyknosed Nuclei (%) [3, 7]: 44% and 36%; Total Cell Count [3, 7]: 134 and 230; Population Apoptotic (%) [3, 8]: 74% and 71%; Population Fragmented Nuclei (%) [3, 8]: 25%; Population Healthy Nuclei (%) [3, 8]: 66% and 65%; Population Hoechst High Intensity Objects (%) [3, 8]: 0%; Population Normal (%) [3, 8]: 100%; Population Pyknosed Nuclei (%) [3, 8]: 8%; Total Cell Count [3, 8]: 319 and 223; Population Apoptotic (%) [3, 9]: 93% and 90%; Population Fragmented Nuclei (%) [3, 9]: 18% and 10%; Population Healthy Nuclei (%) [3, 9]: 22% and 39%; Population Hoechst High Intensity Objects (%) [3, 9]: 0%; Population Normal (%) [3, 9]: 100% and 98%; Population Pyknosed Nuclei (%) [3, 9]: 58% and 50%; Total Cell Count [3, 9]: 102 and 177

How did the “Population Apoptotic (%)” value [1, 4] turn out when `CS(=O)(=O)c1ccc(C(=O)Nc2cc(F)c(F)c(COc3cc(F)c(Br)cc3CN3CC[C@H](O)C3)c2)c(Cl)c1.O=CO` was run?
The value was 60% and 64%.

And the “Population Mitotic Cells (%)” value [1, 4]?
The value was 39% and 35%.

And the “Population Normal (%)” value [1, 4]?
Its value is 90%.

And the “Total Cell Count” value [1, 4]?
The value was 610 and 577.

And the “Population Apoptotic (%)” value [1, 5]?
The value was 90% and 72%.

And the “Population Mitotic Cells (%)” value [1, 5]?
The value was 9% and 27%.

What about the “Population Normal (%)” value [1, 5] of the same molecule?
The value was 91% and 89%.

What about the “Total Cell Count” value [1, 5] of the same molecule?
The value was 406 and 397.

What about the “Population Apoptotic (%)” value [1, 6] of the same molecule?
The value was 59% and 58%.

And the “Population Mitotic Cells (%)” value [1, 6]?
The value was 40% and 41%.

And the “Population Normal (%)” value [1, 6]?
Its value is 91% and 92%.

What about the “Total Cell Count” value [1, 6] of the same molecule?
Its value is 921 and 854.

And the “Population Apoptotic (%)” value [1, 7]?
Its value is 91% and 78%.

And the “Population Mitotic Cells (%)” value [1, 7]?
Its value is 8%.

What about the “Population Normal (%)” value [1, 7] of the same molecule?
Its value is 85% and 83%.

What about the “Total Cell Count” value [1, 7] of the same molecule?
Its value is 392 and 412.

And the “Population Apoptotic (%)” value [1, 8]?
The value was 23% and 44%.

And the “Population Mitotic Cells (%)” value [1, 8]?
The value was 76% and 55%.

What about the “Population Normal (%)” value [1, 8] of the same molecule?
Its value is 90% and 89%.

And the “Total Cell Count” value [1, 8]?
Its value is 2126 and 1643.

What about the “Population Apoptotic (%)” value [1, 9] of the same molecule?
Its value is 90% and 83%.

What about the “Population Mitotic Cells (%)” value [1, 9] of the same molecule?
Its value is 10% and 16%.

What about the “Population Normal (%)” value [1, 9] of the same molecule?
Its value is 80% and 81%.

And the “Total Cell Count” value [1, 9]?
The value was 434 and 464.

What about the “Population Apoptotic (%)” value [2, 4] of the same molecule?
The value was 71% and 68%.

What about the “Population Hoechst High Intensity Objects (%)” value [2, 4] of the same molecule?
Its value is 0%.

And the “Population Normal (%)” value [2, 4]?
The value was 100%.

What about the “Population Apoptotic (%)” value [2, 5] of the same molecule?
The value was 51% and 52%.

What about the “Population Healthy Nuclei (%)” value [2, 5] of the same molecule?
Its value is 28%.

What about the “Population Hoechst High Intensity Objects (%)” value [2, 5] of the same molecule?
The value was 0%.

And the “Population Normal (%)” value [2, 5]?
Its value is 99% and 100%.

What about the “Population Apoptotic (%)” value [2, 6] of the same molecule?
Its value is 60% and 78%.

What about the “Population Hoechst High Intensity Objects (%)” value [2, 6] of the same molecule?
Its value is 0%.

What about the “Population Normal (%)” value [2, 6] of the same molecule?
The value was 100%.

What about the “Population Apoptotic (%)” value [2, 7] of the same molecule?
Its value is 88% and 86%.

And the “Population Hoechst High Intensity Objects (%)” value [2, 7]?
Its value is 0%.

And the “Population Normal (%)” value [2, 7]?
Its value is 100% and 99%.

What about the “Population Apoptotic (%)” value [2, 8] of the same molecule?
Its value is 60% and 89%.

What about the “Population Healthy Nuclei (%)” value [2, 8] of the same molecule?
Its value is 85%.

What about the “Population Hoechst High Intensity Objects (%)” value [2, 8] of the same molecule?
Its value is 1% and 0%.

And the “Population Normal (%)” value [2, 8]?
Its value is 98% and 100%.

And the “Population Apoptotic (%)” value [2, 9]?
Its value is 98% and 90%.

What about the “Population Healthy Nuclei (%)” value [2, 9] of the same molecule?
Its value is 14% and 6%.

And the “Population Hoechst High Intensity Objects (%)” value [2, 9]?
Its value is 1% and 3%.

And the “Population Normal (%)” value [2, 9]?
The value was 98% and 96%.

What about the “Population Apoptotic (%)” value [3, 4] of the same molecule?
Its value is 25% and 38%.

What about the “Population Healthy Nuclei (%)” value [3, 4] of the same molecule?
The value was 55%.

And the “Population Hoechst High Intensity Objects (%)” value [3, 4]?
Its value is 0%.

What about the “Population Mitotic Cells (%)” value [3, 4] of the same molecule?
Its value is 75% and 61%.

What about the “Population Normal (%)” value [3, 4] of the same molecule?
Its value is 100%.

What about the “Total Cell Count” value [3, 4] of the same molecule?
Its value is 220 and 267.

What about the “Population Apoptotic (%)” value [3, 5] of the same molecule?
The value was 80% and 55%.

And the “Population Healthy Nuclei (%)” value [3, 5]?
Its value is 29%.

What about the “Population Hoechst High Intensity Objects (%)” value [3, 5] of the same molecule?
Its value is 0%.

And the “Population Mitotic Cells (%)” value [3, 5]?
Its value is 20% and 44%.

And the “Population Normal (%)” value [3, 5]?
Its value is 100% and 99%.

What about the “Total Cell Count” value [3, 5] of the same molecule?
Its value is 162 and 357.

What about the “Population Apoptotic (%)” value [3, 6] of the same molecule?
Its value is 54% and 55%.

And the “Population Healthy Nuclei (%)” value [3, 6]?
Its value is 64% and 54%.

And the “Population Hoechst High Intensity Objects (%)” value [3, 6]?
Its value is 0%.

And the “Population Mitotic Cells (%)” value [3, 6]?
Its value is 45% and 44%.

And the “Population Normal (%)” value [3, 6]?
Its value is 99%.

And the “Total Cell Count” value [3, 6]?
The value was 246 and 309.

And the “Population Apoptotic (%)” value [3, 7]?
The value was 94% and 79%.

What about the “Population Healthy Nuclei (%)” value [3, 7] of the same molecule?
The value was 35% and 27%.

And the “Population Hoechst High Intensity Objects (%)” value [3, 7]?
The value was 0%.

What about the “Population Mitotic Cells (%)” value [3, 7] of the same molecule?
Its value is 5%.

And the “Population Normal (%)” value [3, 7]?
Its value is 100% and 99%.

What about the “Total Cell Count” value [3, 7] of the same molecule?
The value was 154 and 339.

And the “Population Apoptotic (%)” value [3, 8]?
The value was 73% and 71%.

What about the “Population Healthy Nuclei (%)” value [3, 8] of the same molecule?
The value was 61% and 60%.

And the “Population Hoechst High Intensity Objects (%)” value [3, 8]?
Its value is 0%.

What about the “Population Mitotic Cells (%)” value [3, 8] of the same molecule?
Its value is 26%.

And the “Population Normal (%)” value [3, 8]?
Its value is 99%.

What about the “Total Cell Count” value [3, 8] of the same molecule?
Its value is 294 and 351.

And the “Population Apoptotic (%)” value [3, 9]?
Its value is 93% and 91%.

And the “Population Healthy Nuclei (%)” value [3, 9]?
The value was 25% and 19%.

What about the “Population Hoechst High Intensity Objects (%)” value [3, 9] of the same molecule?
Its value is 0%.

And the “Population Mitotic Cells (%)” value [3, 9]?
Its value is 6% and 8%.

And the “Population Normal (%)” value [3, 9]?
Its value is 99%.

What about the “Total Cell Count” value [3, 9] of the same molecule?
The value was 147 and 311.

— ChEMBL document CHEMBL5303300, “EUbOPEN Chemogenomics Library - Multiplex” (2023)
